In the library only some 1.9% were active in any assay of this set; here they are far more common.
TDP2 inh: TDP2 (human) inhibition, absorbance primary screen | O95551 | recombinant TDP2, T5PNP hydrolysis, p-nitrophenol absorbance 415 nm | inhibition, % at 12.8 µM | 0.34% of 370,000 active | AID 720702;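 active means inhibition above the mean of all tested compounds plus 3 SD, set per campaign, cut at about 25% in these data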;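 further: 0% = DMSO with enzyme and 100% = buffer with substrate but no TDP2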
Target sequence (O95551 whole entry, looked up): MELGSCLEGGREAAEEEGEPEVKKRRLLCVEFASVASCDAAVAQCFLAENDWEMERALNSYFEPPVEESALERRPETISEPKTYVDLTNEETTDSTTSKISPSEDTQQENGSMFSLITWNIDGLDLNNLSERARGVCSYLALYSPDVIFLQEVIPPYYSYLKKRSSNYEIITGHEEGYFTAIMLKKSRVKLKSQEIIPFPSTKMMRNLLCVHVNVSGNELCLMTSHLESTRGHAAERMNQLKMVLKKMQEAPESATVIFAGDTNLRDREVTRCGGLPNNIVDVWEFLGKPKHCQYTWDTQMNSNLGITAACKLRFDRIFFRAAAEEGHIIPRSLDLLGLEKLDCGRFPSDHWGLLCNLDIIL
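Material: recombinant human TDP2; quantity: TDP2 enzyme at 120 nM final; medium: Tris-HCl pH 7.5 with MgCl2; compound: single concentration, 12.8 µM nominal, with 1% DMSO; incubation: 2 h enzyme incubation at 37 °C; signal: epi absorbance; measure: percent inhibition; benchmarks: high control without enzyme, low control DMSO plus TDP2; repeats: singlicate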
LEDGF integ inh: blocks HIV-1 LEDGF/p75-dependent DNA integration; 0.64% of 370,000 active; inhibition, % at 3.7 µM; AID 743269; TR-FRET IN-LEDGF/p75 DNA integration, Eu/Cy5;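 active means inhibition above the screen-wide mean plus 3 SD, cut at about 13% in these data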;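 further: signal is the Cy5 over europium emission ratio at 671 and 618 nm; 0% = plate median of compound wells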
Rin1 Abl inh: human Rin1-Abl interaction inhibition | TR-FRET Rin1/Abl binding, biochemical | inhibition, % at 7.35 µM | 0.4% of 360,000 active; in the data active means inhibition above about 5%, passing the limit was not always enough
UHRF1 MBD2 ctr: UHRF1 methyl-DNA binding inhibition | inhibition, % at 4.4 µM | UHRF1 binding to methylated oligo, TR-FRET | 0.75% of 370,000 active | Q96T88;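 further: UHRF1 SRA domain binding a hemimethylated CpG hairpin DNA probe; 0% = median of test compound wells and 100% = reference inhibitor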
MBD2 DNA inh: inhibitors of human MBD2 binding to methylated oligonucleotide | TR-FRET | AID 686964 | Q9UBB5 | 0.31% of 370,000 active | inhibition, % at 4.4 µM; in the data active means inhibition above about 13%
UHRF1 DNA bind: counter-screen for MBD2 inhibitors: human UHRF1 methylated DNA binding inhibitors; shares compounds with MBD2 DNA inh; UHRF1 binding to methylated oligonucleotide, TR-FRET; inhibition, % at 4.4 µM; 25% of 1,000 active; AID 720530;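 further: UHRF1 SRA domain binding a labeled hemimethylated CpG hairpin DNA; 0% = vehicle only and 100% = reference inhibitor with vehicle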
MBD2 confirm: confirmation of human MBD2-DBD methylated oligonucleotide binding inhibitors. shares compounds with MBD2 DNA inh. TR-FRET MBD2-DBD binding to methylated oligonucleotide. inhibition, % at 4.4 µM. 26% of 1,000 active. AID 720531; in the data active means inhibition above about 14%
Active calls of the source: *; · = no result shown. Unless noted, no stated cut-off is given here; in the data, active means inhibition above about 21%; inactive means the rest.

SMILES	TDP2 inh	LEDGF integ inh	Rin1 Abl inh	UHRF1 MBD2 ctr	MBD2 DNA inh	UHRF1 DNA bind	MBD2 confirm
CCN(CC)CCOc1ccc2c(c1)C(=NO)c1cc(OCCN(CC)CC)ccc1-2	11	-2	-11	54*	41*	62*	47*
Cn1c(SCc2ccc(Cl)cc2)nnc1-c1ccc2nonc2c1	3	-2	-4	4	21*	7	3
CCOC(=O)c1ccc(N2C(=O)c3n[nH]c(C)c3C2c2ccco2)cc1 (configuration not stated)	2	0	-1	6	0	·	·
Nc1c2ccccc2nc2ccccc12	9	3	-9	15	26*	31*	37*
CN(Cc1c(O)ccc2c1oc(=O)c1ccccc12)C1CCCCC1	-12	6	-9	19	20*	2	10
COc1cc(-c2nnc(COC(=O)c3ccc(C)o3)o2)cc(OC)c1OC	2	4	2	39*	18*	9	8
O=C1CC(c2ccc(S(=O)(=O)N3CCN(c4ccccc4)CC3)cc2)CN1 (configuration not stated)	4	2	6	0	32*	6	1
Cc1cc(NC(=NC2CC2)c2ccccc2F)n(-c2ccccc2)n1	-2	-3	5	21*	15*	9	3
COC(=O)C1=C(C)N(Cc2ccccc2C(F)(F)F)C(=NCc2ccccc2C(F)(F)F)NC1c1ccc(C(F)(F)F)cc1 (configuration not stated)	3	2	·	-1	-5	·	·
O=C(NCCc1c[nH]c2ccccc12)OCc1cn(-c2ccc(Cl)cc2)nn1	9	-1	·	3	2	·	·
O[C@H](COc1cccc(F)c1)CN1CCC(C(O)(c2ccccc2)c2ccccc2)CC1	0	0	·	0	4	·	·
Cc1ccccc1NC(=O)c1ccc2nccnc2c1	4	2	-1	1	16*	6	-1
CCc1nnc(NC(=O)C2CSC3(C)CCC(=O)N23)s1 (configuration not stated)	-6	1	3	0	-5	·	·
Cc1cc(C)c2c(N)c3cccc(C)c3nc2n1	4	-4	-7	29*	25*	38*	41*
COC(=O)C1CCN(C(c2cccs2)c2sc3nc(C)nn3c2O)CC1 (configuration not stated)	7	-2	-6	10	19*	1	2
Cc1ccc(C(=O)Nc2nc(-c3ccco3)c(-c3ccco3)s2)o1	12	85*	5	88*	40*	12	8
Cc1ccc(CC(=O)Nc2cccc(C)n2)cc1	7	4	7	20	15*	6	3
Cc1cc(NS(=O)(=O)c2ccc(NC(=O)COc3ccc(Br)cc3)cc2)nc(C)n1	-7	-8	-1	4	5	·	·
CCN(CC)C(=O)c1ccc2sc([C@H]3C[C@H](O)[C@@H](CO)O3)nc2c1	5	-5	-1	3	21*	5	2
Nc1cc(Nc2ccccc2)ccn1	6	-4	2	-1	44*	7	2
C=C(C)C(=O)Nc1cccc(C2=NOC3(C2)C[C@H](C(N)=O)N(C(=O)COc2ccc(Cl)cc2)C3)c1 (some centres not stated)	-1	16*	3	69*	51*	88*	69*
COc1ccccc1OCC(O)CNCc1ccc2c(c1)OCO2 (configuration not stated)	1	-1	-2	0	18*	8	5
NC(=O)N/N=C/c1coc2ccc3ccccc3c2c1=O	-6	0	-1	-5	-2	·	·
C[C@@H](O[Si](c1ccccc1)(c1ccccc1)C(C)(C)C)[C@@H]1NC(=O)[C@@H]2C[C@]3(Br)c4ccccc4N(S(=O)(=O)c4ccccc4)[C@@H]3N2C1=O	4	1	·	-2	0	·	·
CC(=O)Nc1ccc2c(c1)ncn2C1CCCCC1	-5	-1	1	-2	34*	3	2
SMILES	TDP2 inh	LEDGF integ inh	Rin1 Abl inh	UHRF1 MBD2 ctr	MBD2 DNA inh	UHRF1 DNA bind	MBD2 confirm
O=C(/C=C/c1ccco1)NCc1ccco1	12	6	-1	-2	2	·	·
O=C(COC(=O)C1CC1)NC(=O)c1ccccc1	-22	7	4	23*	16*	6	2
N#Cc1ccc(C(=O)Oc2coc(CSc3ncccn3)cc2=O)cc1	-5	2	·	-2	3	·	·
COc1cccc2cc(-c3nc(-c4cccs4)cs3)c(=O)oc12	5	3	-2	0	0	·	·
O=C(Nc1cccnc1)C1(c2ccccc2)CCCC1	8	3	2	23*	16*	6	2
CC(C)NS(=O)(=O)c1ccc(OCC(=O)N2CCCC2)c(Cl)c1	4	-4	0	-1	24*	4	6
CC(C)(C)c1ccc(S(=O)(=O)N2CCCC(C(=O)NCc3cccs3)C2)cc1 (configuration not stated)	3	-1	·	-2	-5	·	·
CNC(=S)N(Cc1cc2cc(OC)c(OC)cc2[nH]c1=O)C1CCCC1	9	-2	-2	2	20*	11	3
COc1cccc(NC(=O)CN(C)C(=O)c2cc3c(s2)CCC3)c1	-8	9	·	55*	27*	30*	26*
O=C1CCC(NC(=O)Cc2ccccc2)C(=O)N1 (configuration not stated)	4	0	·	1	6	·	·
COc1ccc(-c2ccc3c(n2)CCCN3Cc2ccccc2C(F)(F)F)cc1	-8	2	·	-4	-4	·	·
COC(=O)c1ccc(NC(=O)CCc2nnc3ccc(NCc4ccco4)nn23)cc1	-10	1	3	8	14*	4	4
COc1ccc(CNC(=O)c2ccc(-n3ccnc3)c3ccoc23)cc1OC	-5	1	0	23*	14*	12	13

Assay outcomes (PubChem BioAssay)
